14 molecules from ChEMBL document CHEMBL4152256, “Structure-activity relationship of new antimalarial 1-aryl-3-susbtituted propanol derivatives: Synthesis, preliminary toxicity profiling, parasite life cycle stage studies, target exploration, and targeted delivery” (Eur J Med Chem, 2018) can be followed below.

Data set [1] concerns Plasmodium falciparum. In words: Antiplasmodial activity against multidrug-resistant Plasmodium falciparum FCR-3 by [3H]-hypoxanthine incorporation assay. The data set is classed as functional, organism-based, FCR-3/Gambia. A digest of the protocol:
(§1)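 Blood-stage P. falciparum 3D7 and FCR-3 were tested by a modified [3H]-hypoxanthine incorporation assay. Chloroquine was the reference in all runs.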

The nature of data set [2]: Cytotoxicity against human HepG2A16 cells by MTT assay. The data set is classed as cell-based. Put shortly: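 MTT viability assay on HepG2-A16 cells, giving CC50 values.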
The subject of data set [3] is Plasmodium falciparum. In words: Antiplasmodial activity against chloroquine-sensitive Plasmodium falciparum 3D7 by [3H]-hypoxanthine incorporation assay. It counts as functional, organism-based. A digest of the protocol: as §1
A short description of data set [4]: Selectivity index, ratio of CC50 for human HepG2A16 cells to IC50 for multidrug-resistant Plasmodium falciparum FCR-3. The data set is classed as toxicity. Put shortly:
(§2)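 HepG2-A16 human hepatoma cells were tested by MTT viability assay to give CC50. Blood-stage activity was measured against the multidrug-resistant P. falciparum FCR-3 strain by [3H]-hypoxanthine incorporation to give IC50. SI = CC50 HepG2 / FCR-3 IC50.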

Data set [5] can be described thus: Cytotoxicity against human HepG2A16 cells. The data set is classed as cell-based.
Data set [6] is described as follows: Selectivity index, ratio of CC50 for human HepG2A16 cells by MTT assay to IC50 for multidrug-resistant Plasmodium falciparum FCR-3. The data set is classed as toxicity. Put shortly: as §2
The subject of data set [7] is Plasmodium falciparum. The data set is described as follows: Binding affinity to Plasmodium falciparum GRP94 nucleotide binding domain at 0.5 mM by SYPRO orange dye based DSF analysis. A digest of the protocol:
(§3)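 Recombinant P. falciparum Hsp90 or GRP94 nucleotide-binding domain (0.05–0.2 mg/mL, optimized per protein) in 25 mM HEPES pH 7.5, 250 mM NaCl. Compound final concentration was 0.5 mM, with SYPRO Orange at 1:1000. Samples were heated from 18 to 90 °C at 1 °C/min. Tm was taken as the Boltzmann-fit inflection point. ΔTm = Tm with ligand minus Tm without, and shifts beyond ±1 °C were counted significant.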

The target in data set [8] is T1, HSP90 (Plasmodium falciparum 3D7) (UniProt Q8IL32).
T1 sequence (whole entry): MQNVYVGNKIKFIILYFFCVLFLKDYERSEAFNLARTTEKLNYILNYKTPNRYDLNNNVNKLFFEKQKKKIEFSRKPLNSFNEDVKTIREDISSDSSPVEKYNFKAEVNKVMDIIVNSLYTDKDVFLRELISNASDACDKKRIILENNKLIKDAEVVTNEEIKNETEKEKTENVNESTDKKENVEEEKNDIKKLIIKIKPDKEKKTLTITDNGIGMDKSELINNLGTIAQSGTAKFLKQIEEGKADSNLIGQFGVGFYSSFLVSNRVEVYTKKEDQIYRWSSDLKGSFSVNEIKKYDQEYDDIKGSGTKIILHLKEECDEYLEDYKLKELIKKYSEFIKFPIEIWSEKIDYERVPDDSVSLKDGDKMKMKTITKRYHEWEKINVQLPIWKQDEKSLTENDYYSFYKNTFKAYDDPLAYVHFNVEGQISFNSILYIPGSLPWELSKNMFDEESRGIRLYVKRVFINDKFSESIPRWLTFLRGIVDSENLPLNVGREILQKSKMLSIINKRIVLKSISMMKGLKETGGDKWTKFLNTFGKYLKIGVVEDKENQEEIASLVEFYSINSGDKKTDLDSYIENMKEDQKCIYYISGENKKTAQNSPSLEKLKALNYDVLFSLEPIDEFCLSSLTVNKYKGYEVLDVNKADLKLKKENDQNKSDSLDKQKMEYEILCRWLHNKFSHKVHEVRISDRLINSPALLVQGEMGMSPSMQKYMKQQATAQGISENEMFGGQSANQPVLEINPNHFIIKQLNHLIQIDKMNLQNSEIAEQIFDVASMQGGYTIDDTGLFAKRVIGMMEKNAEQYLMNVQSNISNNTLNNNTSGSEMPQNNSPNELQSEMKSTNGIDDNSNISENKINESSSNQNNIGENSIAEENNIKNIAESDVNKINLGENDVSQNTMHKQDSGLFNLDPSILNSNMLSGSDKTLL
The data set is described as follows: Binding affinity to Plasmodium falciparum HSP90 nucleotide binding domain at 0.5 mM by SYPRO orange dye based DSF analysis. A digest of the protocol: as §3

For data set [9], the target named is T1, HSP90 (Plasmodium falciparum 3D7). In words: Binding affinity to Plasmodium falciparum HSP90 nucleotide binding domain by SPR analysis. A digest of the protocol:
(§4)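 Purified PfHsp90 and PfGRP94 nucleotide-binding domains were amine-coupled to a CM5 chip (3000 and 7000 RU, respectively), with a blank reference surface. Seven compound concentrations (0.4 nM–1 mM) were injected in triplicate at 30 µL/min, 25 °C, in random order. Running buffer: 10 mM HEPES pH 7.4, 150 mM NaCl, 0.005% P20, 1% DMSO, 2 mM MgCl2. Kd came from double-referenced sensorgrams.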

Data set [10] has as its system Plasmodium falciparum. The data set is described as follows: Binding affinity to Plasmodium falciparum GRP94 nucleotide binding domain by SPR analysis. A digest of the protocol:
as §4

For data set [11], the system named is Plasmodium berghei. The data set is described as follows: Antiplasmodial activity against Plasmodium berghei ANKA infected in mouse assessed as inhibition of parasitemia at 50 mg/kg/day, po for 4 consecutive days starting from 2 hrs post infection by MSF assay relative to control. The data set is classed as functional. A digest of the protocol:
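Swiss male mice (20 ± 2 g) infected ip with 10^7 P. berghei ANKA parasitized cells (day 0). Five per group dosed orally 2 h after infection and daily on days 0–3. Test compounds at 50 mg/kg/day in water:DMSO; chloroquine diphosphate at 3 mg/kg/day; vehicle controls. Parasitemia measured on day 4 by MSF assay; survival checked daily.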

The source made the active and inactive calls. The calls are words filed in the database; no cut-off is given here. Bounds are passed on as bounds.

Consider `COc1ccccc1N1CCN(CCC(O)c2ccc(F)cc2)CC1` (single isomer, unassigned; (+)), for which the IC50 in [1] was 12.2 µM; in data set [3] it was 28.7 µM. The results for the CC50 in data set [2] and in [5] (HepG2A16 cells) were 96 µM and more than 145 µM, respectively. Moreover, the figures for the “Ratio CC50/IC50” value in [4] and in [6] were more than 11.8 and 8, respectively.
Take `O=[N+]([O-])c1ccc(N2CCC(NCCC(O)c3ccc(F)c4ccccc34)CC2)c(C(F)(F)F)c1` (single isomer, unassigned; (+)): the IC50 in data set [1] was 0.19 µM; in [3], 0.48 µM. Moreover, the CC50 was 38.3 µM in [2] and 37.6 µM in data set [5]. For the same molecule, the figures for the “Ratio CC50/IC50” value in data set [4] and in data set [6] were 420 and 201, respectively.
In the case of `N#Cc1ccc(N2CCC(NCCC(O)c3ccc(F)c4ccccc34)CC2)c(C(F)(F)F)c1` (stereo in doubt; (-)-72), the IC50 is 0.39 µM in data set [1] and 0.28 µM in data set [3]. The CC50 is 11 µM in data set [2] and 27.8 µM in data set [5]. Moreover, the “Ratio CC50/IC50” value in data set [4] is on record as 11; in data set [6] it was 28.
Take `Nc1ncnc2c1ncn2[C@@H]1O[C@H](COP(=O)(O)OP(=O)(O)O)[C@@H](O)[C@H]1O`: the outcome in data set [7] and in data set [8] was Active.
For the molecule `N#Cc1ccc(N2CCC(NCCC(O)c3ccc(F)c4ccccc34)CC2)c(C(F)(F)F)c1` (stereo in doubt; 72), the outcome in [7], in data set [9], in data set [8] and in data set [10] was inactive.
Turning to `Nc1ncnc2c1ncn2[C@@H]1O[C@H](COP(=O)(O)OP(=O)(O)OP(=O)(O)O)[C@@H](O)[C@H]1O`, the outcome in data set [7] and in data set [8] was Active.
Regarding `OC(CCN1CCN(c2ccccc2C(F)(F)F)CC1)c1ccc(F)c2ccccc12` (single isomer, unassigned; (+)), the IC50 in data set [1] is 0.21 µM; in [3], 0.54 µM. Besides, the CC50 in [2] stood at 10.8 µM; in [5] (HepG2A16 cells) it was 36.1 µM. The selectivity ratio in [4] (HepG2A16 cells, read-out: Ratio CC50/IC50) stood at 172. Also, the “Ratio CC50/IC50” value in data set [6] is reported as 51.
In the case of `OC(CCN1CCN(c2ccccc2C(F)(F)F)CC1)c1ccc(F)c2ccccc12` (single isomer, unassigned; (-)), the results for the IC50 in data set [1] and in data set [3] were 0.2 µM and 0.88 µM, respectively. Further, the CC50 in data set [2] is 18.2 µM; in data set [5], 61.5 µM. The figures for the “Ratio CC50/IC50” value in data set [4] and in data set [6] were 308 and 91, respectively.
With `COc1ccccc1N1CCN(CCC(O)c2ccc(F)cc2)CC1` (single isomer, unassigned; (-)), the IC50 is 0.66 µM in data set [1] and 1.24 µM in data set [3]. In addition, in [2], half-maximal cytotoxicity (CC50) was put at 14.3 µM. Further, the “Ratio CC50/IC50” value in [4] was more than 219.9; in data set [6], 22.
As to `O=[N+]([O-])c1ccc(N2CCC(NCCC(O)c3ccc(F)c4ccccc34)CC2)c(C(F)(F)F)c1` (stereo in doubt; 8), the outcome in [7], in data set [9], in [8] and in [10] was inactive.
Consider `O=[N+]([O-])c1ccc(N2CCC(NCCC(O)c3ccc(F)c4ccccc34)CC2)c(C(F)(F)F)c1` (single isomer, unassigned; (-)), for which the results for the IC50 in data set [1] and in data set [3] were 0.87 µM and 1.79 µM, respectively. The CC50 worked out at 20 µM in data set [2] and 4.13 µM in data set [5]. The results for the “Ratio CC50/IC50” value in data set [4] and in [6] were 32 and 23, respectively.
Consider `OC(CCN1CCN(c2ccccc2C(F)(F)F)CC1)c1ccc(F)c2ccccc12` (stereo in doubt; 55), for which the result in data set [7], in data set [9], in [8] and in data set [10] was inactive. Besides, the inhibition entry in [11] was “inactive”.
Regarding `N#Cc1ccc(N2CCC(NCCC(O)c3ccc(F)c4ccccc34)CC2)c(C(F)(F)F)c1` (single isomer, unassigned; (+)), the IC50 in data set [1] worked out at 0.65 µM; in data set [3] it was 5.72 µM. Further, the CC50 in data set [2] was 18.8 µM; in data set [5], 79.9 µM. Besides, the “Ratio CC50/IC50” value in data set [4] worked out at 58; in data set [6], 29.
For `COc1ccccc1N1CCN(CCC(O)c2ccc(F)cc2)CC1` (stereo in doubt; 66), the result in data set [7], in [9], in data set [8] and in [10] was inactive.
